pEC50: −log10 of the molar value. The source made the active and inactive calls. The calls are words filed in the database; no cut-off is given here.
Tests used:
LNCaP [1] = test: Cytotoxicity against human LNCaP cells; assay type: functional; details: read-out: ED50 (the source's name)
MCF7 [2] = test: Cytotoxicity against human MCF7 cells; assay type: functional; details: read-out: ED50 (the source's name)
Lu1 [3] = test: Cytotoxicity against human Lu1 cells; assay type: functional; details: read-out: ED50 (the source's name)
[4] = Antitumor activity against human A2780S cells xenografted in mouse at 3 mg/kg relative to control; assay type: functional, A2780
Procedure, shortened: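 Mice bearing human A2780S ovarian carcinoma xenografts; dosed at 3 mg/kg/injection; activity read out as log cell kill versus control; run per a previously published protocol.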

Lu1 [5] = test: Inhibition of human Lu1 cells propagated in hollow fibers via intraperitoneal site of immunodeficient mouse at 6.25 to 50 mg/kg after 3 to 6 days; assay type: functional, organism-based
Procedure, shortened: (§1)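 Lu1, LNCaP or MCF-7 cells in hollow fibers implanted subcutaneously or intraperitoneally in immunodeficient mice. Dosing was once daily by intraperitoneal injection at 6.25, 12.5, 25 or 50 mg/kg on days 3–6 after implantation. Growth inhibition was measured against vehicle-treated animals.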

MCF7 [6] = test: Inhibition of human MCF7 cells propagated in hollow fibers via subcutaneous site of immunodeficient mouse at 6.25 to 50 mg/kg after 3 to 6 days; assay type: functional, organism-based; procedure, shortened: as §1
Lu1 [7] = test: Inhibition of human Lu1 cells propagated in hollow fibers via subcutaneous site of immunodeficient mouse at 6.25 to 50 mg/kg after 3 to 6 days; assay type: functional, organism-based; procedure, shortened: as §1
MCF7 [8] = test: Inhibition of human MCF7 cells propagated in hollow fibers via intraperitoneal site of immunodeficient mouse at 6.25 to 50 mg/kg after 3 to 6 days; assay type: functional; details: dose mg/kg 6.25-50; procedure, shortened: as §1
LNCaP [9] = test: Inhibition of human LNCaP cells propagated in hollow fibers via intraperitoneal site of immunodeficient mouse at 6.25 to 50 mg/kg after 3 to 6 days; assay type: functional, organism-based; procedure, shortened: as §1
LNCaP [10] = test: Inhibition of human LNCaP cells propagated in hollow fibers via subcutaneous site of immunodeficient mouse at 6.25 to 50 mg/kg after 3 to 6 days; assay type: functional, organism-based; procedure, shortened: as §1
P388 = test: Antitumor activity against mouse P388 lymphocytic leukemia model at 15 mg/kg, ip relative to control; assay type: functional; details: route intraperitoneal
Procedure, shortened: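 Murine P388 lymphocytic leukemia in vivo. Compound given by intraperitoneal injection at 15 mg/kg/injection. Activity expressed as T/C (%) relative to control.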

Compound	pEC50 (LNCaP [1]; Homo sapiens, LNCaP)	pEC50 (MCF7 [2]; Homo sapiens, MCF7)	pEC50 (Lu1 [3]; Homo sapiens, Lu1)	other results
CCCCCCCCCCCCC[C@@H]1C[C@@H](OC(=O)COCC(=O)O)C[C@]2(CCC3(C=CC(=O)C=C3)O2)O1	5.72	5.89	5.47	–
CCCCCCCCCCCCC[C@@H]1C[C@@H](OC(=O)c2cc(F)c(Cl)nc2Cl)C[C@]2(CCC3(C=CC(=O)C=C3)O2)O1	4.75	4.84	4.65	–
CCCCCCCCCCC[C@@H]1C[C@@H](O)C[C@]2(CCC3(C=CC(=O)C=C3)O2)O1 (relative stereo) [ACULEATIN F]	6.15	6.30	6.00	–
CCCCCCCCCCCCCCC[C@@H](O)CC1(OC)CCC2(C=CC(=O)C=C2)O1 (stereo in doubt; 6)	–	–	–	pEC50 (LNCaP [1]): 6.15; pEC50 (MCF7 [2]): 6.05; pEC50 (Lu1 [3]): 6.05
CCCCCCCCCCCCC[C@@H]1C[C@@H](OC(=O)c2ccc(Br)cc2)C[C@]2(CCC3(C=CC(=O)C=C3)O2)O1	6.10	6.15	5.89	–
CCCCCCCCCCCCC[C@@H]1CC(=O)C[C@]2(CCC3(C=CC(=O)C=C3)O2)O1	4.66	5.12	4.52	–
CCCCCCCCCCCCC[C@@H]1C[C@@H](O)C[C@@]2(CCC3(C=CC(=O)C=C3)O2)O1 [ACULEATINS B]	5.92	5.72	5.51	–
CCCCCCCCCCCCC[C@@H]1C[C@@H](O)C[C@]2(CCC3(C=CC(=O)C=C3)O2)O1 [ACULEATIN A]	6.30	6.70	6.00	LCK [4]: 0.4; Activity (Lu1 [5]): inactive; Activity (MCF7 [6]): inactive; Activity (Lu1 [7]): inactive; Inhibition (MCF7 [8]): 10%; Activity (LNCaP [9]): inactive; Activity (LNCaP [10]): inactive; T/C (P388): 122%
CCCCCCCCCCCCC[C@@H]1C[C@@H](OC(C)=O)C[C@@]2(CCC3(C=CC(=O)C=C3)O2)O1	5.66	5.46	5.24	–
CCCCCCCCCCC[C@@H]1C[C@H](O)C[C@@]2(CCC3(C=CC(=O)C=C3)O2)O1 (relative stereo) [ACULEATIN E]	5.74	6.30	5.74	–
CCCCCCCCCCCCCCC[C@@H](O)CC1(OC)CCC2(C=CC(=O)C=C2)O1 (stereo in doubt; 7)	6.05	6.15	6.30	–
CCCCCCCCCCCCC[C@@H]1C[C@@H](OC(=O)c2c(Br)c(Br)c(Br)c(Br)c2C(=O)O)C[C@]2(CCC3(C=CC(=O)C=C3)O2)O1	5.29	5.33	4.99	–
CCCCCCCCCCCCC[C@@H]1C[C@@H](OC(=O)c2c(Cl)c(Cl)c(Cl)c(Cl)c2C(=O)O)C[C@]2(CCC3(C=CC(=O)C=C3)O2)O1	5.24	5.32	4.89	–
CCCCCCCCCCCCC[C@@H]1C[C@@H](O)C[C@@]2(CC[C@]3(C=CC(=O)C[C@@H]3O)O2)O1 (relative stereo) [ACULEATOL E]	5.36	5.41	5.74	–
CCCCCCCCCCCCC[C@@H]1C[C@@H](OC(C)=O)C[C@]2(CCC3(C=CC(=O)C=C3)O2)O1	5.96	5.82	5.59	–
CCCCCCCCCCCCC[C@@H]1C[C@@H](OC(=O)[C@@]23CC[C@@](C)(C(=O)O2)C3(C)C)C[C@]2(CCC3(C=CC(=O)C=C3)O2)O1	5.52	5.49	5.40	–
